Source: ChEMBL document CHEMBL2157987, “Benzimidazole bearing oxadiazole and triazolo-thiadiazoles nucleus: design and synthesis as anticancer agents” (2012)

How the values were obtained:
Assay type in all cases: functional
[1] = test system: CCRF-CEM; assay: Cytotoxicity against human CCRF-CEM cells after 48 hrs by SRB assay
Summary of the method: (§1)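 Five-dose NCI-60 panel screen: cells grown in RPMI 1640 with 5% FBS and 2 mM L-glutamine, preincubated 24 h at 37 °C, 5% CO2. Five 10-fold dilutions, 0.01–100 µM, applied for 48 h. Fixed with cold TCA (10% final), stained with 0.4% SRB, absorbance read at 515 nm. GI50, TGI and LC50 were taken from log concentration versus % growth curves using time-zero plates.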

[2] = test system: HL-60(TB); assay: Cytotoxicity against human HL-60(TB) cells after 48 hrs by SRB assay; details: HL-60, 48 h
Summary of the method: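 Human tumour line grown in RPMI 1640 with 5% FBS and 2 mM L-glutamine. Cells were plated and held 24 h at 37 °C/5% CO2 before dosing, and time-zero plates were TCA-fixed. Five 10-fold concentrations (0.01–100 µM) were added from DMSO stock and incubated 48 h. Cells were TCA-fixed, stained with 0.4% SRB and read at 515 nm. Values were calculated from growth curves relative to time-zero and control.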

[3] = test system: K562; assay: Cytotoxicity against human K562 cells after 48 hrs by SRB assay; details: K562, 48 h; summary of the method: as §1
[4] = test system: MOLT-4; assay: Cytotoxicity against human MOLT4 cells after 48 hrs by SRB assay; details: MOLT-4, 48 h; summary of the method: as §1
[5] = test system: RPMI-8226; assay: Cytotoxicity against human RPMI8226 cells after 48 hrs by SRB assay; details: RPMI-8226, 48 h; summary of the method: as §1
[6] = test system: SR; assay: Cytotoxicity against human SR cells after 48 hrs by SRB assay
Summary of the method: (§2)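 Cells were grown in RPMI 1640 with 5% FBS and 2 mM L-glutamine, then held 24 h at 37 °C and 5% CO2 before dosing. TCA-fixed time-zero plates were kept. Compound was dissolved in DMSO and given at five 10-fold dilutions for 48 h. Cells were fixed with cold TCA (10% final), stained with 0.4% SRB and read at 515 nm. GI50, TGI and LC50 came from Ti/Tz/control growth formulas.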

[7] = test system: A549; assay: Cytotoxicity against human A549 cells after 48 hrs by SRB assay; details: A549, 48 h; summary of the method: as §1
[8] = test system: NCI-H226; assay: Cytotoxicity against human NCI-H226 cells after 48 hrs by SRB assay; details: NCI-H226, 48 h; summary of the method: as §1
[9] = test system: COLO 205; assay: Cytotoxicity against human COLO205 cells after 48 hrs by SRB assay; details: COLO 205, 48 h; summary of the method: as §1
[10] = test system: HT-29; assay: Cytotoxicity against human HT-29 cells after 48 hrs by SRB assay; details: HT-29, 48 h; summary of the method: as §1
[11] = test system: SW-620; assay: Cytotoxicity against human SW620 cells after 48 hrs by SRB assay; details: SW-620, 48 h; summary of the method: as §2
[12] = test system: SF-295; assay: Cytotoxicity against human SF295 cells after 48 hrs by SRB assay; details: SF-295, 48 h; summary of the method: as §1
[13] = test system: LOX IMVI; assay: Cytotoxicity against human LOXIMVI cells after 48 hrs by SRB assay; summary of the method: as §1
[14] = test system: Malme-3M; assay: Cytotoxicity against human MALME-3M cells after 48 hrs by SRB assay; summary of the method: as §1
[15] = test system: SK-MEL-2; assay: Cytotoxicity against human SK-MEL-2 cells after 48 hrs by SRB assay; details: SK-MEL-2, 48 h; summary of the method: as §1
[16] = test system: UACC-257; assay: Cytotoxicity against human UACC257 cells after 48 hrs by SRB assay; details: UACC-257, 48 h; summary of the method: as §2
[17] = test system: OVCAR-3; assay: Cytotoxicity against human OVCAR3 cells after 48 hrs by SRB assay; details: OVCAR-3, 48 h; summary of the method: as §1
[18] = test system: OVCAR-5; assay: Cytotoxicity against human OVCAR5 cells after 48 hrs by SRB assay; details: OVCAR-5, 48 h; summary of the method: as §1
[19] = test system: DU-145; assay: Cytotoxicity against human DU145 cells after 48 hrs by SRB assay; details: DU-145, 48 h; summary of the method: as §1
[20] = test system: MDA-MB-231; assay: Cytotoxicity against human MDA-MB-231 cells after 48 hrs by SRB assay; details: MDA-MB-231, 48 h; summary of the method: as §1
[21] = read-out: LC50 (the source's name)
[22] = read-out: pLC50 (the source's name) (converted)

Nc1cc(Br)c(-c2nnc(CCC(=O)c3nc4ccccc4[nH]3)o2)c(Br)c1
GI50 [1]: 3.8 µM
CC50 [1, 21]: > 100 µM
TGI ([1]; read-out: TGI): > 100 µM
CC50 [1, 22]: > 100 µM
TGI ([1]; read-out: pTGI): > 100 µM
GI50 [2]: 3.47 µM
CC50 [2, 21]: > 100 µM
TGI ([2]; read-out: TGI): > 100 µM
CC50 [2, 22]: > 100 µM
TGI ([2]; read-out: pTGI): > 100 µM
GI50 [3]: 2.88 µM
CC50 [3, 21]: > 100 µM
TGI ([3]; read-out: TGI): > 100 µM
CC50 [3, 22]: > 100 µM
TGI ([3]; read-out: pTGI): > 100 µM
GI50 [4]: 4.9 µM
CC50 [4, 21]: > 100 µM
TGI ([4]; read-out: TGI): > 100 µM
CC50 [4, 22]: > 100 µM
TGI ([4]; read-out: pTGI): > 100 µM
GI50 [5]: 4.17 µM
CC50 [5, 21]: > 100 µM
TGI ([5]; read-out: TGI): > 100 µM
CC50 [5, 22]: > 100 µM
TGI ([5]; read-out: pTGI): > 100 µM
GI50 [6]: 4.17 µM
CC50 [6, 21]: > 100 µM
TGI ([6]; read-out: TGI): > 100 µM
CC50 [6, 22]: > 100 µM
TGI ([6]; read-out: pTGI): > 100 µM
GI50 [7]: 27.5 µM
CC50 [7, 21]: > 100 µM
TGI ([7]; read-out: TGI): > 100 µM
CC50 [7, 22]: > 100 µM
TGI ([7]; read-out: pTGI): > 100 µM
GI50 [8]: 22.4 µM
CC50 [8, 21]: > 100 µM
TGI ([8]; read-out: TGI): > 100 µM
CC50 [8, 22]: > 100 µM
TGI ([8]; read-out: pTGI): > 100 µM
GI50 [9]: 11.7 µM
CC50 [9, 21]: 80.1 µM
TGI ([9]; read-out: TGI): 30.8 µM
CC50 [9, 22]: 79.4 µM
TGI ([9]; read-out: pTGI (converted)): 30.9 µM
GI50 [10]: 19.1 µM
CC50 [10, 21]: > 100 µM
TGI ([10]; read-out: TGI): 83.5 µM
CC50 [10, 22]: > 100 µM
TGI ([10]; read-out: pTGI (converted)): 83.2 µM
GI50 [11]: 3.31 µM
CC50 [11, 21]: > 100 µM
TGI ([11]; read-out: TGI): > 100 µM
CC50 [11, 22]: > 100 µM
TGI ([11]; read-out: pTGI): > 100 µM
GI50 [12]: 9.77 µM
CC50 [12, 21]: > 100 µM
TGI ([12]; read-out: TGI): 35.6 µM
CC50 [12, 22]: > 100 µM
TGI ([12]; read-out: pTGI (converted)): 35.5 µM
GI50 [13]: 3.24 µM
CC50 [13, 21]: > 100 µM
TGI ([13]; read-out: TGI): 46.4 µM
CC50 [13, 22]: > 100 µM
TGI ([13]; read-out: pTGI (converted)): 46.8 µM
GI50 [14]: 2.04 µM
CC50 [14, 21]: > 100 µM
TGI ([14]; read-out: TGI): 17.2 µM
CC50 [14, 22]: > 100 µM
TGI ([14]; read-out: pTGI (converted)): 17.4 µM
GI50 [15]: 4.27 µM
CC50 [15, 21]: > 100 µM
TGI ([15]; read-out: TGI): > 100 µM
CC50 [15, 22]: > 100 µM
TGI ([15]; read-out: pTGI): > 100 µM
GI50 [16]: 7.59 µM
CC50 [16, 21]: > 100 µM
TGI ([16]; read-out: TGI): > 100 µM
CC50 [16, 22]: > 100 µM
TGI ([16]; read-out: pTGI): > 100 µM
GI50 [17]: 2.63 µM
LC50 ([17]; read-out: LC50): > 100 µM
TGI ([17]; read-out: TGI): 6.98 µM
LC50 ([17]; read-out: pLC50 (converted)): > 100 µM
TGI ([17]; read-out: pTGI (converted)): 6.92 µM
GI50 [18]: 29.5 µM
LC50 ([18]; read-out: LC50): > 100 µM
TGI ([18]; read-out: TGI): > 100 µM
LC50 ([18]; read-out: pLC50 (converted)): > 100 µM
TGI ([18]; read-out: pTGI): > 100 µM
GI50 [19]: 5.37 µM
LC50 (50% lethal concentration) ([19]; read-out: LC50): > 100 µM
TGI ([19]; read-out: TGI): 53.5 µM
LC50 (50% lethal concentration) ([19]; read-out: pLC50 (converted)): > 100 µM
TGI ([19]; read-out: pTGI (converted)): 53.7 µM
GI50 [20]: 10.2 µM
LC50 ([20]; read-out: LC50): > 100 µM
TGI ([20]; read-out: TGI): 86.8 µM
LC50 ([20]; read-out: pLC50 (converted)): > 100 µM
TGI ([20]; read-out: pTGI (converted)): 87.1 µM
